Results from article PMC2963086 (Analytical biochemistry, 2010).
Values joined by “and” are separate entries in the source; they are usually repeats but may differ in a detail not shown here. Equal values may be shown once. Read-outs that look alike come from different tables or passages of the source.

Tests used:
[1] = system: Glucose dehydrogenase (GDH); conditions: native NAD^+; cited from earlier work
[2] = target: T1, Malate dehydrogenase (MDH) (Sus scrofa, UniProt P00346); conditions: native NAD^+, 37; cited from earlier work
T1 sequence (P00346 25-338): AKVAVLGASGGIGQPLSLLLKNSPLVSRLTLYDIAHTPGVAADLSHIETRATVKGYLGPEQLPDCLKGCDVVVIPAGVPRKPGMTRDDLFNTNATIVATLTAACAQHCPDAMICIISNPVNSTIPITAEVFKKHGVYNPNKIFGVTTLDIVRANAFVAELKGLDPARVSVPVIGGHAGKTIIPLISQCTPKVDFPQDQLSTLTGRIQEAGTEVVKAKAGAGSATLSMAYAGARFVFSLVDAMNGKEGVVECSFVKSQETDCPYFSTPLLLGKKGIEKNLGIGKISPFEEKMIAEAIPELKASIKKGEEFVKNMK

[3] = target: T1, Malate dehydrogenase (MDH); assay: Enzymatic reaction assay, competitive inhibition, initial rates; format: biochemical, Porcine heart mitochondria (sus scrofa)
[4] = target: T2, Formate dehydrogenase (FDH) (Candida boidinii, UniProt O13437); conditions: native NAD^+, cited from earlier work
T2 sequence (O13437 1-364): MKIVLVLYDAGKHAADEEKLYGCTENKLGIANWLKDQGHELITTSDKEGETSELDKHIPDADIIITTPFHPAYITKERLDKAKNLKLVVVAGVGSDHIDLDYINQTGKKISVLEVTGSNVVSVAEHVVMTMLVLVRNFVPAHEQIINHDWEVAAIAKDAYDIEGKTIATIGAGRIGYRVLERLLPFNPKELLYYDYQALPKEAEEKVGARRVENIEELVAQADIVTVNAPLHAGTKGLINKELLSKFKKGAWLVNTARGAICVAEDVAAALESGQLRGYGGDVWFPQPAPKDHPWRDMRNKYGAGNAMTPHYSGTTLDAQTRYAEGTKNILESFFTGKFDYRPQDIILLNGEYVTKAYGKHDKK

[5] = system: formate dehydrogenase (FDH); conditions: azide anion with FDH; cited from earlier work
[6] = Stability in phosphate buffer by UV absorbance ratio 260/303 nm; format: physicochemical; conditions: phosphate buffer pH 7.5, 24 hrs, 25 °C
[7] = target: T1, Malate dehydrogenase (MDH); assay: ITC binding of azo-NAD^+ to malate dehydrogenase; format: Porcine heart mitochondria (sus scrofa); conditions: pH 7.5
Outline: (§1)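 Isothermal titration calorimetry at pH 7.5 with commercial enzymes: Candida boidinii FDH and porcine heart mitochondrial MDH. Titrations of azo-NAD+ with enzyme; for the MDH ternary complex, malate is present. Heats of dilution subtracted from raw heats. Integrated heats fitted to a single-site binding model to give Kd.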

[8] = target: T2, Formate dehydrogenase (FDH); assay: Enzymatic reaction assay, initial rates; format: biochemical
[9] = target: T2, Formate dehydrogenase (FDH); assay: ITC binding of azo-NAD^+ to formate dehydrogenase; conditions: Kd (Binary), FDH binary complex, pH 7.5
Outline: as §1

[10] = Solubility of the solid analog; format: physicochemical; conditions: phosphate buffer and methanol at room temperature
[11] = target: Glucose dehydrogenase (GDH); assay: Fluorescence titration; format: binding, Bacillus megaterium; conditions: read-out: Kd (Binary); GDH binary complex; fluorescence experiments; pH 7.5
[12] = system: Glucose dehydrogenase (GDH); assay: Enzymatic reaction assay, initial rates; format: biochemical, Bacillus megaterium
Outline: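 Commercial Bacillus megaterium GDH in a 1 mL UV cuvette with 0.1 M phosphate buffer, pH 7.5, and azo-NAD+ as coenzyme. Initial rates taken over 2 min from the absorbance rise at 340 nm (azo-NADH). Km and kcat obtained by fitting rates against azo-NAD+ concentration to the Michaelis–Menten equation, with Vmax = [E]·kcat.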

[13] = substrate: [N-]=[N+]=Nc1ccc[n+]([C@@H]2O[C@H](COP(=O)([O-])OP(=O)(O)OC[C@H]3O[C@@H](n4cnc5c(N)ncnc54)[C@H](O)[C@@H]3O)[C@@H](O)[C@H]2O)c1; assay: Enzymatic reaction assay, initial rates; format: biochemical, Candida boidinii; conditions: other: FDH, azo-NAD^+ as substrate, 0.1 M phosphate buffer pH 7.5
[14] = azo-NAD^+ as substrate, 0.1 M phosphate buffer pH 7.5

Question: Which Km [1] does the source give for NC(=O)c1ccc[n+]([C@@H]2O[C@H](COP(=O)([O-])OP(=O)(O)OC[C@H]3O[C@@H](n4cnc5c(N)ncnc54)[C@H](O)[C@@H]3O)[C@@H](O)[C@H]2O)c1 [NAD^+, nicotinamide adenine dinucleotide] here?
Answer: 370 µM

Question: What about the kcat [1] of the same molecule?
Answer: 390 ^d s^−1

Question: What about the Km [2] of the same molecule?
Answer: 140 µM

Question: And the kcat ([3]; MDH, native NAD^+, no reference given)?
Answer: 45 s⁻¹

Question: What about the “kcat (turnover number)” value ([4]; Candida Boidinii FDH) of the same molecule?
Answer: 3.7 s^−1 and 3.7 ^c s^−1

Question: And the Km ([4]; FDH)?
Answer: 90 µM

Question: Which binding constant [5] does the source give for [N-]=[N+]=[N-] [azide anion] here?
Answer: nanomolar

Question: For [N-]=[N+]=Nc1ccc[n+]([C@@H]2O[C@H](COP(=O)([O-])OP(=O)(O)OC[C@H]3O[C@@H](n4cnc5c(N)ncnc54)[C@H](O)[C@@H]3O)[C@@H](O)[C@H]2O)c1 [azo-NAD^+], which “stability (ratio of UV absorbance 260 nm/303 nm unchanged)” value [6] is on record?
Answer: stable

Question: What about the Kd ([7]; Kd (Binary), MDH binary complex) of the same molecule?
Answer: 152 µM

Question: What about the Kd ([7]; Kd (Ternary), MDH ternary complex with substrate malate) of the same molecule?
Answer: 70 µM

Question: What about the “behaviour as substrate or inhibitor” value [8] of the same molecule?
Answer: substrate

Question: What about the Kd [9] of the same molecule?
Answer: 63 µM

Question: What about the Ki [3] of the same molecule?
Answer: 83 µM

Question: What about the “behaviour as substrate or inhibitor” value ([3]; MDH) of the same molecule?
Answer: competitive inhibitor

Question: What about the solubility [10] of the same molecule?
Answer: soluble

Question: What about the Kd [11] of the same molecule?
Answer: 300 µM

Question: And the “behaviour as substrate or inhibitor” value [12]?
Answer: substrate

Question: What about the Km [12, 14] of the same molecule?
Answer: 72 µM

Question: And the kcat [12, 14]?
Answer: 344 s⁻¹

B1: Formate dehydrogenase (FDH) ([Candida] boidinii) (protein)
chain: MKIVLVLYDAGKHAADEEKLYGCTENKLGIANWLKDQGHELITTSDKEGETSELDKHIPDADIIITTPFHPAYITKERLDKAKNLKLVVVAGVGSDHIDLDYINQTGKKISVLEVTGSNVVSVAEHVVMTMLVLVRNFVPAHEQIINHDWEVAAIAKDAYDIEGKTIATIGAGRIGYRVLERLLPFNPKELLYYDYQALPKEAEEKVGARRVENIEELVAQADIVTVNAPLHAGTKGLINKELLSKFKKGAWLVNTARGAICVAEDVAAALESGQLRGYGGDVWFPQPAPKDHPWRDMRNKYGAGNAMTPHYSGTTLDAQTRYAEGTKNILESFFTGKFDYRPQDIILLNGEYVTKAYGKHDKK
Question: Which results are given for B1?
Answer: Km [13]: 378 µM; kcat [13]: 7.5 s⁻¹
